Tests used:
Type in all cases: ADME
Liver microsome [1] = experiment: Drug metabolism in pooled human liver microsomes assessed as T-5224 acyl O-glucuronide formation at 10 uM after 10 mins by HPLC method
How it was run: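 T-5224 at 10 μM incubated for 10 min at 37°C with UDPGA (2 mM) in pooled liver (0.5 mg protein/mL) or intestinal (0.25 mg protein/mL) microsomes. Buffer was 50 mM Tris-HCl pH 7.5 with 8 mM MgCl2 and alamethicin, after 5 min preincubation. Stopped with acetonitrile; glucuronides quantified by HPLC at 290 nm.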

[2] = target: T1, UDP-glucuronosyltransferase 1A1 (Homo sapiens, UniProt P22309); experiment: Drug metabolism assessed as human UGT1A1-mediated T-5224 acyl O-glucuronide formation at 5 to 50 uM after 60 mins in presence of UDP-glucuronic acid by HPLC method; conditions: recombinant enzyme, 1 h
T1 sequence (P22309 whole entry): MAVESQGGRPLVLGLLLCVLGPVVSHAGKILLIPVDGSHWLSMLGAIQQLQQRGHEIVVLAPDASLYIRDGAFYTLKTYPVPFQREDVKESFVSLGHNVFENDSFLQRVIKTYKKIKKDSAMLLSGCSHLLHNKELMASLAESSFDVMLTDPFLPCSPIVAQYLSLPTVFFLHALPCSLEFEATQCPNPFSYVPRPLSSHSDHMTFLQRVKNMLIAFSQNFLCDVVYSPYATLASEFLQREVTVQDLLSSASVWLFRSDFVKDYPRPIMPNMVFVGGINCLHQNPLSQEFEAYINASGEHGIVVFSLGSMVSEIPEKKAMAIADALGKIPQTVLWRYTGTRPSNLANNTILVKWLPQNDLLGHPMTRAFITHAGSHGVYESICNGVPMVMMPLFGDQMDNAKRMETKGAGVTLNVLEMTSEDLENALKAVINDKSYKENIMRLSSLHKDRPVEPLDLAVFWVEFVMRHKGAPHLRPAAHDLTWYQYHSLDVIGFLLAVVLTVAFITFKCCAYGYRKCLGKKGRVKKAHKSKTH

Liver microsome [3] = experiment: Drug metabolism in human liver microsomes assessed as T-5224 acyl O-glucuronide formation after 10 to 60 mins by HPLC method
How it was run: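 Pooled liver microsomes (0.5 mg/mL) were incubated 10 min. Pooled intestinal microsomes (0.25 mg/mL) ran 10 min at T-5224 10–50 μM and 20 min at 1–5 μM. Buffer was 50 mM Tris-HCl pH 7.5 with 8 mM MgCl2, alamethicin and 2 mM UDPGA, at 37°C, in triplicate. Glucuronides G2/G3 were read by HPLC at 290 nm and fitted for Vmax/Km.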

Liver microsome [4] = experiment: Drug metabolism in human liver microsomes assessed as Vmax/Km ratio for T-5224 acyl O-glucuronide formation per mg protein after 10 to 60 mins by HPLC method
How it was run: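 Pooled liver (0.5 mg protein/mL) or intestinal (0.25 mg protein/mL) microsomes in 50 mM Tris-HCl pH 7.5, 8 mM MgCl2, alamethicin, 2% DMSO. T-5224 at 1–50 μM, 5 min preincubation at 37°C, started with 2 mM UDPGA. Incubated 10 min, or 20 min for intestinal microsomes at 1–5 μM. Acetonitrile stop, glucuronides by HPLC at 290 nm. Triplicates fitted to a substrate-inhibition model.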

Cytochrome P450 2A6 = target: T2, Cytochrome P450 2A6 (Homo sapiens, UniProt P11509); experiment: Drug metabolism assessed as human CYP2A6-mediated metabolite formation at 2 uM after 30 mins by HPLC method; conditions: recombinant enzyme, 0.5 h
T2 sequence (P11509 whole entry): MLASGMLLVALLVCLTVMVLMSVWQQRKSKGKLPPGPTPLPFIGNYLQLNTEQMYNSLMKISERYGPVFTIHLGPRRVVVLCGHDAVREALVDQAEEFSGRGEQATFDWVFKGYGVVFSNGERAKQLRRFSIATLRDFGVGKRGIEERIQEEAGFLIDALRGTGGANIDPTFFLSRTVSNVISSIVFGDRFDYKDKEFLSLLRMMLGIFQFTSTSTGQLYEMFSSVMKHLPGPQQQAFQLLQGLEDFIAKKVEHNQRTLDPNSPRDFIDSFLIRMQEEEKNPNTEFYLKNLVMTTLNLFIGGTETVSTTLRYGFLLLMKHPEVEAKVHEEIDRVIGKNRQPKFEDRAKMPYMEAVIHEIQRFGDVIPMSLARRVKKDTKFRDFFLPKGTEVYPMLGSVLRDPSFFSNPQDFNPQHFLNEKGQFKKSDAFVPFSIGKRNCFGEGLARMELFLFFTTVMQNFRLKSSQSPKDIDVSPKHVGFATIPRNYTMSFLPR
How it was run: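 Each recombinant human P450 was used at 50 pmol/mL with an NADPH-generating system and 2 μM 14C-T-5224 (0.5% DMSO final). Buffer was 100 mM Tris-HCl pH 7.5, except 100 mM potassium phosphate pH 7.4 for CYP2A6 and CYP2C9*1. Incubation ran 30 min at 37°C and was stopped with acetonitrile/methanol. Radioactive metabolite peaks were detected by C18 HPLC.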

O=C(O)CCc1cc(C(=O)c2ccc(OC3CCCC3)cc2O)ccc1OCc1ccc2c(O)noc2c1 was tested, and the Drug metabolism (Liver microsome [1]) was “metabolite_detected”, the Drug metabolism [2] was “metabolite_detected” and the Km (Liver microsome [3]) was 4.93 µM. For the same compound, the Vmax/Km (Liver microsome [4]) was 44 µL/min and the Drug metabolism (Cytochrome P450 2A6) was “metabolite_not_detected”.

— ChEMBL document CHEMBL3526015, “Metabolism of the c-Fos/activator protein-1 inhibitor T-5224 by multiple human UDP-glucuronosyltransferase isoforms” (Drug Metab Dispos, 2011)
